# Screening results (PubChem BioAssay)
# In the library only some 2% were active in any assay of this set; here they are far more common.
# FN deposition inh – fibronectin deposition inhibition; actives 0.086% (n = 350,000); AID 743247; AH1F fibroblasts, Alexa488-fibronectin deposition fluorescence, overnight; inhibition, % at 12.6 µM;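 active = mean inhibition across replicates of 30% or more, regardless of how many single replicates reach that level; inconclusive = mean under 30% yet at least half of replicates reach 30%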;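 note: positive control wells lacked labelled fibronectin entirely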
#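 Material – AH1F fibroblast monolayer, labelled fibronectin deposition · Reagent – labelled fibronectin 24 nM · Timing – 1 h adhesion, overnight exposure · Measured by – fluorescence at 485 nm excitation, 525 nm emission · Read-out – inhibition of fibronectin deposition signal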
# Xi reactivation – activators of X-chromosome reactivation in mouse fibroblasts. XiGFP mouse fibroblasts, % GFP-positive cells imaging, 3 d; cells co-treated with 5-aza-dC sensitizer; scaled so ellipticine positive control = 100%. activation, % at 7.58 µM. actives 0.055% (n = 360,000);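 active = mean normalized replicate activation at least 10% and every replicate at or above 10%; inconclusive = only one of the two criteria met; inactive = mean below 10% and not all replicates reach 10%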;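 note: 0% = median of on-plate neutral control wells and 100% = ellipticine 6 µM median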
#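 System: SV40-immortalized XiGFP fibroblast cells, line 68-5-11 / Incubation: 3-day compound exposure, then 15 min fixation at room temperature / Compound: single concentration per compound, delivered by pin transfer / Buffer or medium: DMEM plus 5-aza-dC sensitizer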
# DENV2 CPE rescue – inhibitors of DENV2 cytopathic effect; AID 651640; actives 1.7% (n = 350,000); DENV2-infected cells, cytopathic effect rescue, plate reader; CPE inhibition, % at 9.99 µM; in the data active = CPE inhibition above about 20%, passing the limit was not always enough; inconclusive = no clear call, values can overlap the other calls; tested in BHK-21 cells;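 note: 0% = median of neutral control wells and 100% = median of positive control wells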
# CaV13 ICDI inh – Primary screen for inhibitors of IQ motif and Ca2+-dependent inactivation inhibitor domain binding in CACNA1D, Förster resonance energy transfer in living cells, … | HEK cells, CFP/YFP FRET ICDI-IQ, plate reader, 10 min; percent FRET-ratio fall versus neutral wells | inhibition, % at 12.3 µM | actives 0.098% (n = 340,000) | AID 743397;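 active = mean replicate inhibition of at least 30% and at least 1% of replicates passing that level; inconclusive = only one of the two criteria is met; inactive = neither criterion is met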;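 note: 0% = median of the neutral control wells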
# Casp6 inh – caspase-6 (human) enzyme inhibition; actives 0.53% (n = 350,000); purified caspase-6, Z-VEID-R110 cleavage fluorescence; inhibition, % at 12.5 µM; AID 686996; P55212;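 active = mean inhibition across replicates at least about 35%, with every replicate also reaching that limit, limit read from the data; inconclusive = only one of the two criteria met; inactive = neither criterion met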;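 note: 0% = median of neutral control wells and 100% = no fluorescence left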
# Target sequence (P55212 24-179 limits assumed): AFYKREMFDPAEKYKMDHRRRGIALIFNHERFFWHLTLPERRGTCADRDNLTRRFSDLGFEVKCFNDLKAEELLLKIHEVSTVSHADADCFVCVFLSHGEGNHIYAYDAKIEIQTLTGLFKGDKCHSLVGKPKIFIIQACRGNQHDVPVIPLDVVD
# Target sequence (P55212 194-293 limits assumed): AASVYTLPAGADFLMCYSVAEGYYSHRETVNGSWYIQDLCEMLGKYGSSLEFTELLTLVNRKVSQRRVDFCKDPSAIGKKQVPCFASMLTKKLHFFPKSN
# The depositor's hits bear a star; ? = inconclusive; . = not tested or not shown; ! = not active in a repeat.
SMILES,FN deposition inh,Xi reactivation,DENV2 CPE rescue,CaV13 ICDI inh,Casp6 inh
COc1ccc(COCC23N=C4SCC(=O)N4[C@H](c4ccccc4O2)[C@H]3CO)cc1,.,.,26*,.,1
O=C(Cc1ccccc1)N1CC2(C1)[C@@H](c1ccccc1)[C@H](CO)N2S(=O)(=O)Cc1ccccc1,.,0,43*,.,2
Cc1ccc(S(=O)(=O)N(C)C[C@H]2Oc3ccc(NC(=O)Nc4cccc5ccccc45)cc3C(=O)N([C@@H](C)CO)C[C@@H]2C)cc1,.,-1,.,.,.
COc1ccc([N+](=O)[O-])cc1NC(=O)C(C)OC(=O)C1CC(=O)N(Cc2ccco2)C1 (stereo not drawn),4,0,95*,-6,3
CN(C)CC(=O)N[C@@H]1CC[C@@H](CCNC(=O)C2CCCC2)O[C@H]1CO,.,0,1,.,0
CCC[C@@H](CN1CCC[C@H]1CN1C(N)=NC[C@@H]1Cc1ccccc1)N1C[C@@H](Cc2ccccc2)N(CCc2ccc(Cl)c(Cl)c2)C1=N,0,0,-6,-6,45*
C[C@@H]1CCCCO[C@@H](CN(C)C(=O)Nc2ccc(F)cc2)[C@H](C)CN([C@H](C)CO)C(=O)c2cc(NC(=O)Nc3ccc(F)cc3)ccc2O1,0,0,65*,.,1
CCCNC(=O)N1[C@@H]2CNC[C@H]1C2c1ccc(/C=C/c2ccccc2)cc1 (stereo partly drawn),0,0,-12,.,2
COc1ccccc1NCC(=O)N/N=C(\C)c1ccc(Br)s1,2,0,23*,-5,-1
O=C(C[C@H]1CC[C@@H]2[C@H](COC[C@H](O)CN2C(=O)c2ccccn2)O1)N1CCN(c2ccccc2)CC1,-2,0,39*,.,-1
CC1(C)N([O-])c2cc([N+](=O)[O-])ccc2[N+]1=O,-5,0,-7,-12,38*
O=C(Nc1sc2c(c1C(=O)O)CCCC2)C(=O)N1CCOCC1,3,0,-3,-3,14
C[C@@H]1CCCCO[C@@H](CN(C)Cc2ccc3c(c2)OCO3)[C@H](C)CN([C@@H](C)CO)C(=O)c2cc(NC(=O)NC3CCCCC3)ccc2O1,.,0,44*,.,-2
CCCC(=O)Nc1ccc2c(c1)C(=O)N(C)C[C@H](OC)[C@@H](C)CN(Cc1ccc(-c3ccccn3)cc1)[C@H](C)CO2,11,1,36*,.,-2
O=C(NCCN1C(=O)S/C(=C\c2ccccc2Cl)C1=O)C1=COCCO1,1,0,13,-6,-1
CO[C@@H]1CN(C)C(=O)c2ccc(NC(=O)c3ccccc3)cc2OC[C@H](C)N(C(=O)CN(C)C)C[C@H]1C,12,0,6,.,1
CCCC(=O)Nc1ccc2c(c1)C(=O)N(C)C[C@H](OC)[C@@H](C)CN(C(=O)C1CCCC1)[C@H](C)CO2,0,1,35*,.,2
CCCCCc1c(-c2ccc(OC)cc2)ncn1CCc1ccccc1OC,-7,0,-7,-10,0
CC(Oc1ccccc1Cl)C(=O)Nc1ccc(S(=O)(=O)N2CCCC2)cc1 (stereo not drawn),-3,0,?,-5,5
COc1cccc(S(=O)(=O)N[C@@H]2CC[C@H](CCn3cc(-c4ccccc4OC)nn3)O[C@H]2CO)c1,-1,0,0,.,1
NC(=O)C(CCC(=O)c1ccc(Br)cc1)S(=O)(=O)c1ccccc1 (stereo not drawn),-11,0,31*,.,2
Cc1cc(NS(=O)(=O)c2ccc(NC(=O)COc3ccccc3C(C)(C)C)cc2)no1,-3,0,-3,-6,7
COc1cccc(S(=O)(=O)N2CC3(CN(C(=O)Nc4ccc(F)cc4)[C@H](CO)c4[nH]c5cc(OC)ccc5c43)C2)c1,.,0,128*,.,.
CC(C)OC(=O)N(C)C[C@H]1OCc2cnnn2CCCC(=O)N([C@H](C)CO)C[C@@H]1C,-1,-1,29*!,-7,0
CCOC(=O)c1c(C)n(C)c2ccc(OCC(O)CN3CCCCCC3)cc12 (stereo not drawn),0,0,-7,-5,-5
SMILES,FN deposition inh,Xi reactivation,DENV2 CPE rescue,CaV13 ICDI inh,Casp6 inh
CN1C(=O)c2cc(NS(C)(=O)=O)ccc2OC[C@@H]2O[C@H](CC(=O)NCc3ccc(-c4ccccc4)cc3)CC[C@@H]21,14,0,0,.,2
Cc1ccc2nc(-c3cccc(Br)c3)c(Cc3cccc(Cl)c3)n2c1,4,0,54*,-4,-1
Cc1cccc(OCC(=O)N(C)c2c(N)n(Cc3ccccc3)c(=O)[nH]c2=O)c1C,12,140*,3,-2,1
COc1ccc(S(=O)(=O)N2CC3(CN(Cc4ccncc4)[C@@H](CO)c4[nH]c5cc(OC)ccc5c43)C2)cc1,.,0,.,.,.
COc1ccc2c3c(n(C)c2c1)[C@H](CO)N(C(=O)c1ccccc1)CC31CN(C(=O)c2ccccc2)C1,.,0,7,.,4
COCCNC(=O)C[C@H]1C[C@@H]2c3cc(NS(C)(=O)=O)ccc3O[C@@H]2[C@@H](CO)O1,-6,0,12,.,-4
COc1ccc2c3c(n(C)c2c1)[C@@H](CO)N(C(=O)Nc1ccc(F)cc1)CC31CCN(C(=O)CC2CC2)CC1,.,0,1,.,.
C[C@H](CO)N1C[C@H](C)[C@H](CN(C)S(=O)(=O)c2ccc(F)cc2)OCCCC[C@H](C)Oc2ccc(NC(=O)c3ccccc3)cc2C1=O,11,0,28*,.,-1
Cc1cc(C)cc(N(CC(=O)NC(C)C)C(=O)CCC(=O)Nc2ccccn2)c1,-10,0,0,-1,45*
O=C(N[C@H]1CC[C@@H](CC(=O)N2CCCCC2)O[C@@H]1CO)c1ccccn1,-8,0,-8,.,1
COc1ccccc1CC(=O)OC(C)C(=O)Nc1ccc(S(=O)(=O)N2CCCCC2)cc1 (stereo not drawn),46*,0,7,-3,3
Cc1ccc(CC(=O)Nc2ncc([N+](=O)[O-])s2)cc1,.,0,9,-7,-2
O=C(NC1CC2CCC(C1)N2Cc1ccccc1)c1ccccc1Br (stereo not drawn),-1,0,0,-1,39*
C[C@H]1CN([C@@H](C)CO)C(=O)c2cc(NC(=O)NC3CCCCC3)ccc2O[C@H]1CN(C)Cc1ccncc1,1,0,25*,.,-1
N#Cc1c(NCCCO)nc(NCc2ccccc2)c2c1CCN(Cc1ccccc1)C2,.,.,.,32*,.
N#Cc1c(Cl)cccc1N1CCCC1,-2,0,0,-20,-4
CO[C@@H]1CN(C)C(=O)c2ccc(NC(C)=O)cc2OC[C@H](C)N(C(=O)Cc2cccnc2)C[C@H]1C,2,0,-1,.,-2
COc1ccc(-c2cnc3c(c2)C(=O)N([C@@H](C)CO)C[C@@H](C)[C@@H](CN(C)C(=O)Cc2ccccn2)O3)cc1,.,-2,11,.,3
